Measured values taken from ChEMBL document CHEMBL1149671, “Enantiopure five-membered cyclicdiamine derivatives as potent and selective inhibitors of factor Xa. Improving in vitro metabolic stability via core modifications” (Bioorg Med Chem Lett, 2007).

Columns and labels:
Coagulation factor X = Coagulation factor X (Homo sapiens, UniProt P00742); assay: Inhibition of human factor 10a
[1] = Cytotoxicity against HEK cells; format: cell-based; details: Homo sapiens, HEK293
Liver microsomes = assay: Metabolic stability in human liver microsomes assessed as microsomal intrinsic clearance rate; format: ADME, Microsome
Procedure, shortened: (§1)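 Human liver microsomes, 10-min incubation. Metabolic stability given as % compound remaining. Microsomal intrinsic clearance rate (nmol/min/mg) is based on the % remaining after 10 min.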

Plasminogen = Plasminogen (Homo sapiens, UniProt P00747); assay: Inhibition of human Plasmin
Coagulation factor XI = Coagulation factor XI (Homo sapiens, UniProt P03951); assay: Inhibition of human factor 11a
[2] = Clearance in dog at 0.5 mg/kg, iv; format: ADME, organism-based, Canis lupus familiaris; set-up: dose 0.5 mg/kg, route intravenous; details: in vivo
Procedure, shortened: (§2)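 Dogs. Intravenous dose 0.5 mg/kg, used for clearance (L/kg/h), steady-state volume of distribution (L/kg) and iv half-life.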

Prothrombin = Prothrombin (Homo sapiens, UniProt P00734); assay: Inhibition of human thrombin
[3] = molecular target: Urokinase-type plasminogen activator (Homo sapiens, UniProt P00749); assay: Inhibition of human urokinase
[4] = Bioavailability in dog at 0.2 mg/kg, po; format: ADME, organism-based, Canis lupus familiaris; details: in vivo; procedure, shortened: as §2
[5] = Half life in dog at 0.2 mg/kg, po; format: ADME, organism-based, Canis lupus familiaris; set-up: dose 0.2 mg/kg, route oral; details: in vivo
Coagulation factor VII = molecular target: T1, Coagulation factor VII (Homo sapiens, UniProt P08709); assay: Inhibition of human factor 7a
T1 sequence (P08709 whole entry): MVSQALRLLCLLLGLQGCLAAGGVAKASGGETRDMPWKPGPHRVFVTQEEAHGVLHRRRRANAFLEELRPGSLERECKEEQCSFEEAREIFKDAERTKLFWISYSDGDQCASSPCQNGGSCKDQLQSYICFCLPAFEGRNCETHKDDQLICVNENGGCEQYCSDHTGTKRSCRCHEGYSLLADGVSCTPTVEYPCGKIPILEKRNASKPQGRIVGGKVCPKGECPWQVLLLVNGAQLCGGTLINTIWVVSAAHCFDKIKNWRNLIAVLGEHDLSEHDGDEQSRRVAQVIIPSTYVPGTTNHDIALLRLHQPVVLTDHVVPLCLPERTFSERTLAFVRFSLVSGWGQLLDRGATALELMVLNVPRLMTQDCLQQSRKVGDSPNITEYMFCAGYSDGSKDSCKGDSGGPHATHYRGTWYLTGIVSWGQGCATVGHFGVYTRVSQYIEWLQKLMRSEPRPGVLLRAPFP

[6] = Volume of distribution at steady state in dog at 0.5 mg/kg, iv; format: ADME, organism-based, Canis lupus familiaris; set-up: dose 0.5 mg/kg, route intravenous; details: in vivo, read-out: Vdss; procedure, shortened: as §2
[7] = Inhibition of human chymotrypsin
Trypsin = Trypsin (Homo sapiens, UniProt P07477+P07478+P35030); assay: Inhibition of human trypsin; format: protein assay
[8] = molecular target: Vitamin K-dependent protein C (Homo sapiens, UniProt P04070); assay: Inhibition of human activated protein C
[9] = molecular target: Tissue-type plasminogen activator (Homo sapiens, UniProt P00750); assay: Inhibition of human tissue plasminogen activator
[10] = Half life in dog at 0.5 mg/kg, iv; format: ADME, organism-based, Canis lupus familiaris; set-up: dose 0.5 mg/kg, route intravenous; details: in vivo; procedure, shortened: as §2
Plasma kallikrein = Plasma kallikrein (Homo sapiens, UniProt P03952); assay: Inhibition of human plasma kallikrein; format: cell-free
[11] = Metabolic stability in human liver microsomes after 10 mins; format: ADME, Microsome; details: read-out: Stability; procedure, shortened: as §1
[12] = Permeability across Caco-2 cells; format: ADME, cell-based; details: human, read-out: permeability

Chain of Coagulation factor X (P00742 41-179 limits assumed): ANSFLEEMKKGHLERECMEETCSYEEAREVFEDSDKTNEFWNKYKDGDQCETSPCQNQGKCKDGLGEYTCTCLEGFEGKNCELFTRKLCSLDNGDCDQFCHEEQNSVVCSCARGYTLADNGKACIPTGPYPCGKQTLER
Chain of Coagulation factor X (P00742 235-488 limits assumed): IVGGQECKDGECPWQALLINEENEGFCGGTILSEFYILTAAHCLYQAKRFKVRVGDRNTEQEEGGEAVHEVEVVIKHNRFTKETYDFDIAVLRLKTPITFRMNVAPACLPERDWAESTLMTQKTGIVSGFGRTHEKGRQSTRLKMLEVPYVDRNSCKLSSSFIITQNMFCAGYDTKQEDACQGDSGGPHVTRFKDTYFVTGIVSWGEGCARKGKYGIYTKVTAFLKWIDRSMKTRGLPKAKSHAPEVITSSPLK
Chain of Plasminogen (P00747 97-580 limits assumed): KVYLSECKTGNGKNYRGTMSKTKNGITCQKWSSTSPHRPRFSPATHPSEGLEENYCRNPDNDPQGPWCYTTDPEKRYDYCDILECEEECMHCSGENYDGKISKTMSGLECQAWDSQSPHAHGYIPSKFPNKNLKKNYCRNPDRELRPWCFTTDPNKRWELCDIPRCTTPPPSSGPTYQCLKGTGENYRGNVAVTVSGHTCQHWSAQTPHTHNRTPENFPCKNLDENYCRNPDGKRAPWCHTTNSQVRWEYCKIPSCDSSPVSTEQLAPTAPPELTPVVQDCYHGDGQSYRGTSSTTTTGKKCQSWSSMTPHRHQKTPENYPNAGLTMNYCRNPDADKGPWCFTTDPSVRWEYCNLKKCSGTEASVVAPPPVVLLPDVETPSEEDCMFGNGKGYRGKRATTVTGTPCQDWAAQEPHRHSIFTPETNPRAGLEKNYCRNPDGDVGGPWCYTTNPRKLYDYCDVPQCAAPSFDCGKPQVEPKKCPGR
Chain of Plasminogen (P00747 581-810 limits assumed): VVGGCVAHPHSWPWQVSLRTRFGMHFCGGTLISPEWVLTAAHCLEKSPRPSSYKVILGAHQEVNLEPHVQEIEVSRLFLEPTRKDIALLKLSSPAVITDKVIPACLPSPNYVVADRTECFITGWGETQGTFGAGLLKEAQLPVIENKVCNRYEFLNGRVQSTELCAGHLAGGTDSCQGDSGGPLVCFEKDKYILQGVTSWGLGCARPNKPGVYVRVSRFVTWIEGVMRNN
Chain of Coagulation factor XI (P03951 19-387 limits assumed): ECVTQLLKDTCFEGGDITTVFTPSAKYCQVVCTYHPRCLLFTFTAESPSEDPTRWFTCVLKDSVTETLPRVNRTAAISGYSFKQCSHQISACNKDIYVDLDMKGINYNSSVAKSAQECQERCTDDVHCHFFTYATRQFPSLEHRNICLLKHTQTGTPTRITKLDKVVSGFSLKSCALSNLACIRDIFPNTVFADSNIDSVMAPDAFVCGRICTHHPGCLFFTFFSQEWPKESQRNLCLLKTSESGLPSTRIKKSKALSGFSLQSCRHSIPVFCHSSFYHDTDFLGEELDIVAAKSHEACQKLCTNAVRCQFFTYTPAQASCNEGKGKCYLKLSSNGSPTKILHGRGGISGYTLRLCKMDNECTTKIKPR
Chain of Coagulation factor XI (P03951 388-625 limits assumed): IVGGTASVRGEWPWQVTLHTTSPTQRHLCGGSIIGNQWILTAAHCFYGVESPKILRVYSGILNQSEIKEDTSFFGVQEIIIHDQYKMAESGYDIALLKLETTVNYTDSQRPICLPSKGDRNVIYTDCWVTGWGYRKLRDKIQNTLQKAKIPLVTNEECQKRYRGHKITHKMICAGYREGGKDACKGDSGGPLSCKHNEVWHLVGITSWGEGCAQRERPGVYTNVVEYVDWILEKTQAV
Chain of Vitamin K-dependent protein C (P04070 43-197 limits assumed): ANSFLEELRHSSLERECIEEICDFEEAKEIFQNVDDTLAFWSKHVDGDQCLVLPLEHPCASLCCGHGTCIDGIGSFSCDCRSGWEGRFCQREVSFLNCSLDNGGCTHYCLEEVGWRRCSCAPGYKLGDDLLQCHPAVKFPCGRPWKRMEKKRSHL
Chain of Vitamin K-dependent protein C (P04070 212-461 limits assumed): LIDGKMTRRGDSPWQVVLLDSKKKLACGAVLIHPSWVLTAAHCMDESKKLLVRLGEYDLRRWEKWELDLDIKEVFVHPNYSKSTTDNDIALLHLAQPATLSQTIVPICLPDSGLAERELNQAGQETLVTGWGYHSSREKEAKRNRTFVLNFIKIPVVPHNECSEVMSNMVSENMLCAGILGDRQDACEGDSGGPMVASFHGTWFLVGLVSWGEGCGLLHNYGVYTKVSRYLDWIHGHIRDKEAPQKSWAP
Chain of Tissue-type plasminogen activator (P00750 whole entry): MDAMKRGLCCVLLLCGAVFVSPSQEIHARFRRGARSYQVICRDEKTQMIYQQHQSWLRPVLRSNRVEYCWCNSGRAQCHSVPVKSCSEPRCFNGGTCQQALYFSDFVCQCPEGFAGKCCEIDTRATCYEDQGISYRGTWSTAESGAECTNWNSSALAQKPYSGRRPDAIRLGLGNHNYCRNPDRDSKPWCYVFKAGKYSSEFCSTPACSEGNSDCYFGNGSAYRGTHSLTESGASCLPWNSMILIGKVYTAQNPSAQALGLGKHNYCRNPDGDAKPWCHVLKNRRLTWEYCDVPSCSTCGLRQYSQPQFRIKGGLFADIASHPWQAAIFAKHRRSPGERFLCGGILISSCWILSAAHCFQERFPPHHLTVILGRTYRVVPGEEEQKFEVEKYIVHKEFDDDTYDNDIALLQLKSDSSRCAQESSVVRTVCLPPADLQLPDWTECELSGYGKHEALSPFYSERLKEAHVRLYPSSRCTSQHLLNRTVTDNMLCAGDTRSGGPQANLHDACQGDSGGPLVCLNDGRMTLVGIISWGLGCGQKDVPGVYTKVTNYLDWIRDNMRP
Chain of Plasma kallikrein (P03952 20-390 limits assumed): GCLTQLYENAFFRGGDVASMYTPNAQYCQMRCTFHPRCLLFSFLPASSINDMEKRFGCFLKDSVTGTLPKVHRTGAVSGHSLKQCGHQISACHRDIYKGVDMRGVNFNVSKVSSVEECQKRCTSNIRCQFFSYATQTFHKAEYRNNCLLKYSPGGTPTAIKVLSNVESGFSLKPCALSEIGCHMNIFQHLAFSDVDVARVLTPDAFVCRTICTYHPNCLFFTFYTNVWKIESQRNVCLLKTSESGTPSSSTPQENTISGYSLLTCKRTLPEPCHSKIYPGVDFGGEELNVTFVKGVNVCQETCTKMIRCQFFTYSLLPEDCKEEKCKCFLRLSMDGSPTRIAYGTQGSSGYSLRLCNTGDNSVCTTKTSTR
Chain of Plasma kallikrein (P03952 391-638 limits assumed): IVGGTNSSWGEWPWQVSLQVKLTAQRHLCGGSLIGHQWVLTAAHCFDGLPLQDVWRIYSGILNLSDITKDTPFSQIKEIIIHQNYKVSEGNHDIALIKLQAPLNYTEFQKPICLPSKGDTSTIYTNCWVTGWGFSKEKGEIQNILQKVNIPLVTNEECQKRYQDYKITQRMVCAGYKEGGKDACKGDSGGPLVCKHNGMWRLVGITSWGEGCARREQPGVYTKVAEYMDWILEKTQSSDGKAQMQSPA

**Q.** Which Ki (Coagulation factor X) does the source give for CC(C)C(=O)N1C[C@H](NC(=O)c2ccc(-n3ccccc3=O)cc2)[C@H](NC(=O)c2ccc(Cl)s2)C1 here?
**A.** Its Ki is 1.3 nM.

**Q.** And the IC50 [1]?
**A.** The IC50 was greater than 100000 nM.

**Q.** And the CL (Liver microsomes)?
**A.** The CL was 0 nmol/mg/min.

**Q.** For COCCNC(=O)[C@H]1C[C@H](NC(=O)c2ccc(-n3ccccc3=O)cc2)[C@H](NC(=O)c2ccc(Cl)s2)C1, which Ki (Coagulation factor X) is on record?
**A.** Its Ki is 2.9 nM.

**Q.** Which results are given for O=C(N[C@H]1COC[C@H]1NC(=O)c1ccc(Cl)s1)c1ccc(-n2ccccc2=O)cc1?
**A.** Ki (Plasminogen): > 22000 nM; Ki (Coagulation factor XI): > 11000 nM; Ki (Coagulation factor X): 2.6 nM; clearance [2]: 26.7 mL/min/kg; Ki (Prothrombin): > 12000 nM; Ki [3]: > 14000 nM; bioavailability [4]: 97%; half-life [5]: 72 min; Ki (Coagulation factor VII): > 11000 nM; Vd [6]: 1 L/kg; CL (Liver microsomes): 0.031 nmol/mg/min; Ki [7]: > 20000 nM; Ki (Trypsin): > 5000 nM; Ki [8]: > 21000 nM; Ki [9]: > 21000 nM; half-life [10]: 72 min

**Q.** For O=C(N[C@H]1CNC[C@H]1NC(=O)c1ccc(Cl)s1)c1ccc(-n2ccccc2=O)cc1, which Ki (Coagulation factor X) is on record?
**A.** Its Ki is 9.5 nM.

**Q.** And the IC50 [1]?
**A.** The IC50 was greater than 100000 nM.

**Q.** And the CL (Liver microsomes)?
**A.** Its CL is 0 nmol/mg/min.

**Q.** For O=C(N[C@H]1CN(C(=O)OCC2c3ccccc3-c3ccccc32)C[C@H]1NC(=O)c1ccc(Cl)s1)c1ccc(-n2ccccc2=O)cc1, which Ki (Coagulation factor X) is on record?
**A.** Its Ki is 4.5 nM.

**Q.** With COC(=O)C1C[C@H](NC(=O)c2ccc(-n3ccccc3=O)cc2)[C@H](NC(=O)c2ccc(Cl)s2)C1 (some centres undefined) as the compound, how does the Ki (Coagulation factor X) read?
**A.** The Ki was 0.39 nM.

**Q.** For O=C(N[C@H]1Cc2ccccc2[C@H]1NC(=O)c1ccc2c(Cl)c[nH]c2c1)c1ccc(-n2ccccc2=O)cc1, which Ki (Coagulation factor X) is on record?
**A.** The Ki was 0.84 nM.

**Q.** For O=C(N[C@H]1C[C@H](C(=O)N2CCOCC2)C[C@H]1NC(=O)c1ccc(Cl)s1)c1ccc(-n2ccccc2=O)cc1, which Ki (Coagulation factor X) is on record?
**A.** Its Ki is 1.6 nM.

**Q.** With O=C(N[C@@H]1Cc2ccccc2[C@@H]1NC(=O)c1ccc(-n2ccccc2=O)cc1)c1ccc2c(Cl)c[nH]c2c1 as the compound, how does the Ki (Coagulation factor X) read?
**A.** Its Ki is 1 nM.

**Q.** With O=C(N[C@H]1COC[C@H]1NC(=O)c1ccc2c(Cl)c[nH]c2c1)c1ccc(-n2ccccc2=O)cc1 as the compound, how does the Ki (Coagulation factor X) read?
**A.** Its Ki is 2.6 nM.

**Q.** Which Ki (Coagulation factor X) does the source give for CCOC(=O)N1C[C@H](NC(=O)c2ccc(-n3ccccc3=O)cc2)[C@H](NC(=O)c2ccc3c(Cl)c[nH]c3c2)C1 here?
**A.** Its Ki is 2.8 nM.

**Q.** For CC(=O)N1C[C@H](NC(=O)c2ccc(-n3ccccc3=O)cc2)[C@H](NC(=O)c2ccc3c(Cl)c[nH]c3c2)C1, which Ki (Coagulation factor X) is on record?
**A.** The Ki was 3.9 nM.

**Q.** Which Ki (Coagulation factor X) does the source give for CS(=O)(=O)N1C[C@H](NC(=O)c2ccc(-n3ccccc3=O)cc2)[C@H](NC(=O)c2ccc(Cl)s2)C1 here?
**A.** The Ki was 0.44 nM.

**Q.** What about the IC50 [1] of the same compound?
**A.** Its IC50 is greater than 100000 nM.

**Q.** What about the CL (Liver microsomes) of the same compound?
**A.** Its CL is 0 nmol/mg/min.

**Q.** Which Ki (Coagulation factor X) does the source give for CC(C)(C)C(=O)N1C[C@H](NC(=O)c2ccc(-n3ccccc3=O)cc2)[C@H](NC(=O)c2ccc(Cl)s2)C1 here?
**A.** Its Ki is 1.7 nM.

**Q.** What about the IC50 [1] of the same compound?
**A.** Its IC50 is greater than 100000 nM.

**Q.** With COCC(=O)N1C[C@H](NC(=O)c2ccc(-n3ccccc3=O)cc2)[C@H](NC(=O)c2ccc(Cl)s2)C1 as the compound, how does the Ki (Coagulation factor X) read?
**A.** The Ki was 0.36 nM.

**Q.** And the IC50 [1]?
**A.** The IC50 was greater than 100000 nM.

**Q.** Which Ki (Coagulation factor X) does the source give for CNC(=O)N1C[C@H](NC(=O)c2ccc(-n3ccccc3=O)cc2)[C@H](NC(=O)c2ccc(Cl)s2)C1 here?
**A.** The Ki was 1.1 nM.

**Q.** What about the IC50 [1] of the same compound?
**A.** The IC50 was greater than 100000 nM.

**Q.** And the CL (Liver microsomes)?
**A.** The CL was 0 nmol/mg/min.

**Q.** Which Ki (Coagulation factor X) does the source give for COC(=O)[C@H]1C[C@H](NC(=O)c2ccc(-n3ccccc3=O)cc2)[C@H](NC(=O)c2ccc(Cl)s2)C1 here?
**A.** Its Ki is 0.53 nM.

**Q.** Which Ki (Plasma kallikrein) does the source give for O=C(N[C@H]1C[C@H](C(=O)O)C[C@H]1NC(=O)c1ccc(Cl)s1)c1ccc(-n2ccccc2=O)cc1 here?
**A.** Its Ki is greater than 6000 nM.

**Q.** What about the Ki (Plasminogen) of the same compound?
**A.** The Ki was greater than 22000 nM.

**Q.** What about the Ki (Coagulation factor XI) of the same compound?
**A.** Its Ki is greater than 11000 nM.

**Q.** And the Ki (Coagulation factor X)?
**A.** Its Ki is 1.9 nM.

**Q.** What about the Ki (Prothrombin) of the same compound?
**A.** Its Ki is greater than 12000 nM.

**Q.** What about the Ki [3] of the same compound?
**A.** The Ki was greater than 14000 nM.

**Q.** What about the Ki (Coagulation factor VII) of the same compound?
**A.** Its Ki is greater than 11000 nM.

**Q.** What about the Ki [7] of the same compound?
**A.** The Ki was greater than 20000 nM.

**Q.** And the Ki (Trypsin)?
**A.** Its Ki is greater than 5000 nM.

**Q.** What about the Ki [8] of the same compound?
**A.** The Ki was greater than 21000 nM.

**Q.** What about the Ki [9] of the same compound?
**A.** The Ki was greater than 21000 nM.

**Q.** Which remaining at 10 min [11] does the source give for O=C(N[C@H]1c2ccccc2C[C@H]1NC(=O)c1ccc(Cl)s1)c1ccc(-n2ccccc2=O)cc1 here?
**A.** Its remaining at 10 min is 32%.

**Q.** What about the Ki (Coagulation factor X) of the same compound?
**A.** The Ki was 0.27 nM.

**Q.** With O=C(N[C@H]1C[C@H](C(=O)NC2CC2)C[C@H]1NC(=O)c1ccc(Cl)s1)c1ccc(-n2ccccc2=O)cc1 as the compound, how does the Ki (Coagulation factor X) read?
**A.** Its Ki is 1.6 nM.

**Q.** What does the source list for O=C(N[C@H]1CCC[C@H]1NC(=O)c1ccc(Cl)s1)c1ccc(-n2ccccc2=O)cc1?
**A.** remaining at 10 min [11]: 79%; clearance [2]: 11.7 mL/min/kg; Papp [12]: 9.2 ×10⁻⁶ cm/s; bioavailability [4]: 60%; half-life [5]: 42 min; Vd [6]: 0.8 L/kg; clearance (Liver microsomes): 0.063 nmol/min/mg; half-life [10]: 42 min
